Data reported in ChEMBL document CHEMBL3784971, “Synthesis, characterization, antimicrobial and biofilm inhibitory studies of new esterquats” (Bioorg Med Chem Lett, 2016).
Converted amounts (≈) assume the structure as drawn.

Key:
Staphylococcus aureus [1] = test: Bactericidal activity against Staphylococcus aureus MTCC 96 after 24 hrs by serial dilution method; type: functional; conditions: MTCC 96, 24 h
Bacillus subtilis [2] = test: Bactericidal activity against Bacillus subtilis MTCC 121 after 24 hrs by serial dilution method; type: functional; conditions: MTCC 121, 24 h
Pichia kudriavzevii [3] = test: Antimicrobial activity against Candida krusei MTCC 3020 assessed as growth inhibition after 24 hrs by agar well diffusion method; type: functional; conditions: MTCC 3020, 24 h
Candida albicans [4] = test: Antimicrobial activity against Candida albicans MTCC 183 assessed as growth inhibition after 24 hrs by agar well diffusion method; type: functional; conditions: MTCC 183, 24 h
Staphylococcus aureus [5] = test: Antibiofilm activity against Staphylococcus aureus MTCC 96 after 24 hrs by crystal violet staining based assay; type: functional, organism-based; conditions: MTCC 96, 24 h
Summary of the method: (§1)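 Biofilm inhibition tested for amine esters and esterquats. IC50 values (µg/mL) are the mean of three determinations, with ciprofloxacin as reference.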

[Candida] aaseri [6] = Fungicidal activity against Candida aaseri MTCC 1962 after 24 hrs by serial dilution method; type: functional; conditions: Yamadazyma aaseri, MTCC 1962, 24 h
Pseudomonas aeruginosa = test: Antimicrobial activity against Pseudomonas aeruginosa MTCC 2453 assessed as growth inhibition after 24 hrs by agar well diffusion method; type: functional; conditions: MTCC 2453, 24 h
Candida albicans [7] = test: Fungicidal activity against Candida albicans MTCC 227 after 24 hrs by serial dilution method; type: functional; conditions: MTCC 227, 24 h
Candida albicans [8] = test: Antimicrobial activity against Candida albicans MTCC 227 assessed as growth inhibition after 24 hrs by agar well diffusion method; type: functional; conditions: MTCC 227, 24 h
Candida parapsilosis [9] = test: Fungicidal activity against Candida parapsilosis MTCC 1744 after 24 hrs by serial dilution method; type: functional; conditions: Lodderomyces parapsilosis, MTCC 1744, 24 h
[Candida] aaseri [10] = Antimicrobial activity against Candida aaseri MTCC 1962 assessed as growth inhibition after 24 hrs by agar well diffusion method; type: functional; conditions: Yamadazyma aaseri, MTCC 1962, 24 h
Candida albicans [11] = test: Fungicidal activity against Candida albicans MTCC 3018 after 24 hrs by serial dilution method; type: functional; conditions: MTCC 3018, 24 h
Candida albicans [12] = test: Fungicidal activity against Candida albicans MTCC 1637 after 24 hrs by serial dilution method; type: functional; conditions: MTCC 1637, 24 h
Candida albicans [13] = test: Antimicrobial activity against Candida albicans MTCC 1637 assessed as growth inhibition after 24 hrs by agar well diffusion method; type: functional; conditions: MTCC 1637, 24 h
Escherichia coli [14] = test: Antimicrobial activity against Escherichia coli MTCC 739 assessed as growth inhibition after 24 hrs by agar well diffusion method; type: functional; conditions: MTCC 739, 24 h
Candida albicans [15] = test: Antimicrobial activity against Candida albicans MTCC 854 assessed as growth inhibition after 24 hrs by agar well diffusion method; type: functional; conditions: MTCC 854, 24 h
Candida albicans [16] = test: Fungicidal activity against Candida albicans MTCC 854 after 24 hrs by serial dilution method; type: functional; conditions: MTCC 854, 24 h
Bacillus subtilis [17] = test: Antibiofilm activity against Bacillus subtilis MTCC 121 after 24 hrs by crystal violet staining based assay; type: functional, organism-based; conditions: MTCC 121, 24 h; summary of the method: as §1
Raoultella planticola [18] = test: Bactericidal activity against Klebsiella planticola MTCC 530 after 24 hrs by serial dilution method; type: functional; conditions: MTCC 530, 24 h
Micrococcus luteus [19] = test: Antimicrobial activity against Micrococcus luteus MTCC 2470 assessed as growth inhibition after 24 hrs by agar well diffusion method; type: functional; conditions: MTCC 2470, 24 h
Candida parapsilosis [20] = test: Antimicrobial activity against Candida parapsilosis MTCC 1744 assessed as growth inhibition after 24 hrs by agar well diffusion method; type: functional; conditions: Lodderomyces parapsilosis, MTCC 1744, 24 h
Pichia kudriavzevii [21] = test: Fungicidal activity against Candida krusei MTCC 3020 after 24 hrs by serial dilution method; type: functional; conditions: MTCC 3020, 24 h
Candida albicans [22] = test: Antimicrobial activity against Candida albicans MTCC 3958 assessed as growth inhibition after 24 hrs by agar well diffusion method; type: functional; conditions: MTCC 3958, 24 h
Candida albicans [23] = test: Fungicidal activity against Candida albicans MTCC 183 after 24 hrs by serial dilution method; type: functional; conditions: MTCC 183, 24 h
Pichia sporocuriosa [24] = test: Fungicidal activity against Issatchenkia hanoiensis MTCC 4755 after 24 hrs by serial dilution method; type: functional; conditions: MTCC 4755, 24 h
Candida albicans [25] = test: Antimicrobial activity against Candida albicans MTCC 3017 assessed as growth inhibition after 24 hrs by agar well diffusion method; type: functional; conditions: MTCC 3017, 24 h
Raoultella planticola [26] = test: Antimicrobial activity against Klebsiella planticola MTCC 530 assessed as growth inhibition after 24 hrs by agar well diffusion method; type: functional; conditions: MTCC 530, 24 h
Micrococcus luteus [27] = test: Antibiofilm activity against Micrococcus luteus MTCC 2470 after 24 hrs by crystal violet staining based assay; type: functional, organism-based; conditions: MTCC 2470, 24 h; summary of the method: as §1
Nakaseomyces glabratus [28] = test: Fungicidal activity against Candida glabrata MTCC 3019 after 24 hrs by serial dilution method; type: functional; conditions: MTCC 3019, 24 h
Candida albicans [29] = test: Antimicrobial activity against Candida albicans MTCC 4748 assessed as growth inhibition after 24 hrs by agar well diffusion method; type: functional; conditions: MTCC 4748, 24 h
Candida albicans [30] = test: Antimicrobial activity against Candida albicans MTCC 7315 assessed as growth inhibition after 24 hrs by agar well diffusion method; type: functional; conditions: MTCC 7315, 24 h
Candida albicans [31] = test: Fungicidal activity against Candida albicans MTCC 3017 after 24 hrs by serial dilution method; type: functional; conditions: MTCC 3017, 24 h
Bacillus subtilis [32] = test: Antimicrobial activity against Bacillus subtilis MTCC 121 assessed as growth inhibition after 24 hrs by agar well diffusion method; type: functional; conditions: MTCC 121, 24 h
Candida albicans [33] = test: Antimicrobial activity against Candida albicans MTCC 3018 assessed as growth inhibition after 24 hrs by agar well diffusion method; type: functional; conditions: MTCC 3018, 24 h
Escherichia coli [34] = test: Bactericidal activity against Escherichia coli MTCC 739 after 24 hrs by serial dilution method; type: functional; conditions: MTCC 739, 24 h
Pichia sporocuriosa [35] = test: Antimicrobial activity against Issatchenkia hanoiensis MTCC 4755 assessed as growth inhibition after 24 hrs by agar well diffusion method; type: functional; conditions: MTCC 4755, 24 h
Candida albicans [36] = test: Fungicidal activity against Candida albicans MTCC 4748 after 24 hrs by serial dilution method; type: functional; conditions: MTCC 4748, 24 h
Staphylococcus aureus [37] = test: Antibiofilm activity against Staphylococcus aureus MLS16 MTCC 2940 after 24 hrs by crystal violet staining based assay; type: functional, organism-based; conditions: MLS16 MTCC 2940, 24 h; summary of the method: as §1
Micrococcus luteus [38] = test: Bactericidal activity against Micrococcus luteus MTCC 2470 after 24 hrs by serial dilution method; type: functional; conditions: MTCC 2470, 24 h
Staphylococcus aureus [39] = test: Antimicrobial activity against Staphylococcus aureus MTCC 96 assessed as growth inhibition after 24 hrs by agar well diffusion method; type: functional; conditions: MTCC 96, 24 h
Nakaseomyces glabratus [40] = test: Antimicrobial activity against Candida glabrata MTCC 3019 assessed as growth inhibition after 24 hrs by agar well diffusion method; type: functional; conditions: MTCC 3019, 24 h
Candida albicans [41] = test: Fungicidal activity against Candida albicans MTCC 7315 after 24 hrs by serial dilution method; type: functional; conditions: MTCC 7315, 24 h
Staphylococcus aureus [42] = test: Bactericidal activity against Staphylococcus aureus MLS16 MTCC 2940 after 24 hrs by serial dilution method; type: functional; conditions: MLS16 MTCC 2940, 24 h
Staphylococcus aureus [43] = test: Antimicrobial activity against Staphylococcus aureus MLS16 MTCC 2940 assessed as growth inhibition after 24 hrs by agar well diffusion method; type: functional; conditions: MLS16 MTCC 2940, 24 h
Candida albicans [44] = test: Fungicidal activity against Candida albicans MTCC 3958 after 24 hrs by serial dilution method; type: functional; conditions: MTCC 3958, 24 h

In the case of `CCCCCCCCCCCC[N+](C)(C)CCCCCCCCCCC(=O)OC.[Cl-]`, the MBC (Staphylococcus aureus [1]) is reported as 31.2 mg/L, the MBC (Bacillus subtilis [2]) is reported as 31.2 mg/L and the MIC (Pichia kudriavzevii [3]) is reported as 62.5 mg/L. It also gave an MIC (Candida albicans [4]) of 31.2 mg/L, an IC50 (Staphylococcus aureus [5]) of 9.1 mg/L and an MFC ([Candida] aaseri [6]) of 62.5 mg/L. For the same molecule, the MIC (Pseudomonas aeruginosa) was greater than 125 mg/L, the MFC (Candida albicans [7]) was 31.2 mg/L and the MIC (Candida albicans [8]) was 31.2 mg/L. The MFC (Candida parapsilosis [9]) was 62.5 mg/L, the MIC ([Candida] aaseri [10]) was 31.2 mg/L and the MFC (Candida albicans [11]) was 62.5 mg/L. For the same molecule, the MFC (Candida albicans [12]) was 62.5 mg/L, the MIC (Candida albicans [13]) was 62.5 mg/L and the MIC (Escherichia coli [14]) was 15.6 mg/L. It also gave an MIC (Candida albicans [15]) of 31.2 mg/L, an MFC (Candida albicans [16]) of 62.5 mg/L and an IC50 (Bacillus subtilis [17]) of 8.5 mg/L. For the same molecule, the MBC (Raoultella planticola [18]) was 15.6 mg/L, the MIC (Micrococcus luteus [19]) was 7.8 mg/L and the MIC (Candida parapsilosis [20]) was 62.5 mg/L. The MFC (Pichia kudriavzevii [21]) was 62.5 mg/L, the MIC (Candida albicans [22]) was 62.5 mg/L and the MFC (Candida albicans [23]) was 31.2 mg/L. It also gave an MFC (Pichia sporocuriosa [24]) of 62.5 mg/L, an MIC (Candida albicans [25]) of 31.2 mg/L and an MIC (Raoultella planticola [26]) of 7.8 mg/L. The IC50 (Micrococcus luteus [27]) was 8.8 mg/L, the MFC (Nakaseomyces glabratus [28]) was 31.2 mg/L and the MIC (Candida albicans [29]) was 15.6 mg/L. The MIC (Candida albicans [30]) was 31.2 mg/L, the MFC (Candida albicans [31]) was 62.5 mg/L and the MIC (Bacillus subtilis [32]) was 15.6 mg/L. It also gave an MIC (Candida albicans [33]) of 62.5 mg/L, an MBC (Escherichia coli [34]) of 31.2 mg/L and an MIC (Pichia sporocuriosa [35]) of 31.2 mg/L. The MFC (Candida albicans [36]) was 31.2 mg/L, the IC50 (Staphylococcus aureus [37]) was 22.2 mg/L and the MBC (Micrococcus luteus [38]) was 31.2 mg/L. The MIC (Staphylococcus aureus [39]) was 15.6 mg/L, the MIC (Nakaseomyces glabratus [40]) was 31.2 mg/L and the MFC (Candida albicans [41]) was 31.2 mg/L. For the same molecule, the MBC (Staphylococcus aureus [42]) was 31.2 mg/L, the MIC (Staphylococcus aureus [43]) was 7.8 mg/L and the MFC (Candida albicans [44]) was 31.2 mg/L.
Work on `Clc1ccc(COC(Cn2ccnc2)c2ccc(Cl)cc2Cl)c(Cl)c1` (stereo not drawn) [MICONAZOLE] yielded an MIC (Pichia kudriavzevii [3]) of 7.8 mg/L (≈ 18.7 µM), an MIC (Candida albicans [4]) of 7.8 mg/L (≈ 18.7 µM) and an MFC ([Candida] aaseri [6]) of 7.8 mg/L (≈ 18.7 µM). The MFC (Candida albicans [7]) was 15.6 mg/L (≈ 37.5 µM), the MIC (Candida albicans [8]) was 7.8 mg/L (≈ 18.7 µM) and the MFC (Candida parapsilosis [9]) was 7.8 mg/L (≈ 18.7 µM). For the same molecule, the MIC ([Candida] aaseri [10]) was 7.8 mg/L (≈ 18.7 µM), the MFC (Candida albicans [11]) was 7.8 mg/L (≈ 18.7 µM) and the MFC (Candida albicans [12]) was 15.6 mg/L (≈ 37.5 µM). The MIC (Candida albicans [13]) was 7.8 mg/L (≈ 18.7 µM), the MIC (Candida albicans [15]) was 7.8 mg/L (≈ 18.7 µM) and the MFC (Candida albicans [16]) was 15.6 mg/L (≈ 37.5 µM). The MIC (Candida parapsilosis [20]) was 7.8 mg/L (≈ 18.7 µM), the MFC (Pichia kudriavzevii [21]) was 7.8 mg/L (≈ 18.7 µM) and the MIC (Candida albicans [22]) was 7.8 mg/L (≈ 18.7 µM). The MFC (Candida albicans [23]) was 7.8 mg/L (≈ 18.7 µM), the MFC (Pichia sporocuriosa [24]) was 7.8 mg/L (≈ 18.7 µM) and the MIC (Candida albicans [25]) was 7.8 mg/L (≈ 18.7 µM). For the same molecule, the MFC (Nakaseomyces glabratus [28]) was 15.6 mg/L (≈ 37.5 µM), the MIC (Candida albicans [29]) was 7.8 mg/L (≈ 18.7 µM) and the MIC (Candida albicans [30]) was 7.8 mg/L (≈ 18.7 µM). It also gave an MFC (Candida albicans [31]) of 7.8 mg/L (≈ 18.7 µM), an MIC (Candida albicans [33]) of 7.8 mg/L (≈ 18.7 µM) and an MIC (Pichia sporocuriosa [35]) of 7.8 mg/L (≈ 18.7 µM). For the same molecule, the MFC (Candida albicans [36]) was 7.8 mg/L (≈ 18.7 µM), the MIC (Nakaseomyces glabratus [40]) was 7.8 mg/L (≈ 18.7 µM) and the MFC (Candida albicans [41]) was 7.8 mg/L (≈ 18.7 µM). It also gave an MFC (Candida albicans [44]) of 15.6 mg/L (≈ 37.5 µM).
